Test [1] in a line: S. cerevisiae growth inhibition in permissive medium (OD615), pilot counter-assay for S. cerevisiae lifespan shortening project, permissive growth control (AID 705;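 active = growth inhibition above 25% in both replicates, a cutoff set 3 SD above the mean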). The conditions noted are these: OD615, 24 h, at 10 µM, stronger effect = higher value. In outline:
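assay system = Saccharomyces cerevisiae strain carrying genetically modified DeaD replicative-lifespan system | technique = absorbance (optical density) at 615 nm | buffer or medium = permissive raffinose/galactose medium | timing = cells pre-grown 4 h, then 24 h compound exposure, 30 °C humidified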

A short description of test [2]: S. cerevisiae growth inhibition in restrictive medium, OD615, pilot screen, restrictive growth control, yeast lifespan reduction project (AID 706;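 active = growth inhibition above a set limit, 3 SD over mean compound inhibition, in both replicates, cut at about 43% in these data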;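 note: modified DeaD lifespan yeast strain shifted to restrictive glucose medium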). The conditions noted are these: OD615, 48 h, at 10 µM, stronger effect = higher value. Put shortly:
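System: modified S. cerevisiae. Buffer or medium: CSMM-D glucose medium. Incubation: 4 h pre-growth plus 48 h compound exposure, 30 °C. Detection: absorbance (optical density) measured at 615 nm.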

Test [3] in a line: doxorubicin toxicity protection in MRP-1 cells – H69AR cells, CellTiter-Glo, duplicate, MRP-1 activator project, pilot screen (AID 807;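 active = viability increase at or above a cutoff of the median across tested compounds plus 3 SD, cut at about 8.5% in these data, passing the limit was not always enough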;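 note: compound pretreatment 18-22 h then 72 h combined with doxorubicin; 0% = doxorubicin alone and 100% = vehicle without doxorubicin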). The conditions noted are these: H69AR viability with doxorubicin, CellTiter-Glo luminescence; at 10 µM; stronger effect = higher value. On the technique in general: In ATP-based viability assays light output follows the ATP content of the culture.
Test [4] is described as follows: viability of HCT116 without oncogenic beta-catenin – human colon tumor cells, pilot screen (AID 823;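 active = cell viability at or below a set limit in both duplicate runs, the limit being the all-compound median minus 4 SD, cut at about 23% in these data, passing the limit was not always enough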;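 note: 0% = wells killed by 20 µM Hyamine and 100% = untreated DMSO cell wells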). The conditions noted are these: HCT116 beta-catenin knockout viability, CellTiter-Glo, 60 h; at 10 µM; stronger effect = lower value.
The nature of test [5]: viability of PTEN-null HCT116 cells – cell-based, HCT116 clonal line, CellTiter-Glo, pilot screen (AID 824;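 active = viability at or below 27.92% in each of two runs, the all-compound median minus 4 SD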;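 note: 0% = 20 µM Hyamine control and 100% = vehicle cell control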). As to conditions: HCT116 PTEN-deleted viability, 60 h, at 10 µM, stronger effect = lower value.
Test [6] in a line: RAM pathway blockade in budding yeast – dse1pr::URA3 reporter, 5-FOA selection, pilot screen (AID 869).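 Note: 0% = DMSO wells with no growth and 100% = 10 µM 1-NA-PP1 with full growth; RAM network block rescues cells from 5-FOA so hits raise OD615 growth.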 The conditions noted are these: S. cerevisiae dse1pr::URA3 5-FOA growth, OD615, 2 d; at 10 µM; stronger effect = higher value; strain carries analog-sensitive mutant Cbk1 kinase.
A short description of test [7]: RAM signaling pathway blockade in yeast – S. cerevisiae, Pdr1DBD-CYC8 efflux-inhibited sensitized strain, primary screen (AID 1298;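 active = RAM network inhibition above 8.4% in each of two replicates, 3 SD over the compound average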;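 note: 0% = DMSO untreated cells without growth and 100% = 10 µM 1-NA-PP1 full growth; higher means more yeast growth rescued from 5-FOA killing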). The conditions noted are these: S. cerevisiae cbk1-as DSE1-URA3 strain, 5-FOA growth OD615, 2 d; at 50 µM; stronger effect = higher value.

From PubChem BioAssay come the findings set out here.

For orientation: viability means a read-out of living cells in per cent, often relative to untreated cells. By inhibition is commonly meant the relative decrease from the control value, in per cent.

SMILES strings stand for the structures. A number with no mark means an inactive call. Records with an inconclusive call do not appear. The source made the active and inactive calls.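 Rule for the calls, unless noted: active = inhibition over a set limit, the all-compound mean plus 3 SD, in both replicate runs; inconclusive = over that limit in just one replicate run; inactive = at or under that limit in both runs.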

For `O=C1Nc2ccccc2C(O)(C(=O)N2CCCCC2)N1c1ccccc1` (centres undefined), the growth inhibition in test [1] is -10.5%; in test [2] it was -20.2%. Further, in test [3], the viability increase is -1.87%. The viability was 98.9% in test [4] and 92.2% in test [5]. Further, the inhibition in test [6] is 2.2%. In addition, the RAM network inhibition in test [7] is 7.2%.

On to `COc1ccccc1-c1c(C#N)c(SCC(=O)N2CCCC2)nc(C)c1C(N)=O`, for which the growth inhibition in test [1] was -2.97%; in test [2], -7.78%. The viability increase in test [3] is -0.18%. The results for the viability in test [4] and in test [5] were 101% and 98.2%, respectively. The inhibition in test [6] is 1.73%. Moreover, in test [7], the RAM network inhibition is 1.04%.

Turning to `Cc1ccc(CNC(=O)CCCNS(=O)(=O)c2cccc3nonc23)cc1`, the growth inhibition in test [1] is -4.66%; in test [2] it was 0.525%. For the same molecule, the viability increase in test [3] is -1.25%. In addition, the viability in test [4] and in test [5] was 101% throughout. Besides, in test [6], the inhibition is -0.185%. Moreover, the RAM network inhibition in test [7] is 3%.

In the case of `O=C(NCc1ccco1)C1c2ccccc2Oc2ccccc21`, the figures for the growth inhibition in test [1] and in test [2] were -6.75% and 6.04%, respectively. Further, the viability increase in test [3] was -5.24%. Also, the results for the viability in test [4] and in test [5] were 83.8% and 88.4%, respectively. For the same molecule, the inhibition in test [6] is 0.12%. Also, the RAM network inhibition in test [7] was 3.94%.

`Cc1cc(C)n(C(=O)CCCC(=O)n2nc(C)cc2C)n1`: the growth inhibition was -10.5% in test [1] and -10.9% in test [2]. Moreover, the viability increase in test [3] was -1.19%. In addition, the viability in test [4] was 105%; in test [5], 97.4%. Further, the inhibition in test [6] is 1.19%. Besides, the RAM network inhibition in test [7] was 2.92%.

Turning to `CC(C)Cc1cc(C(=O)Nc2cc(Cl)ccc2Cl)no1`, the growth inhibition is -14.2% in test [1] and -0.125% in test [2]. Besides, the viability increase in test [3] is -2.35%. Moreover, the viability was 104% in test [4] and 98% in test [5]. Also, the inhibition in test [6] was 3.71%. Moreover, the RAM network inhibition in test [7] is 1.67%.

As to `CCC(=O)c1cc2c(cc1NC(=O)c1cccs1)OCCO2`, the figures for the growth inhibition in test [1] and in test [2] were -5.85% and -7.54%, respectively. Moreover, the viability increase in test [3] is -6.83%. Besides, the viability in test [4] is 69.2%; in test [5], 75.2%. The inhibition in test [6] is 1.38%. For the same molecule, the RAM network inhibition in test [7] is 9.21%.

As for `CC1CCCCC1NC(=O)c1ccc(CNc2c(N3CCCC3)c(=O)c2=O)cc1` (centres undefined), the growth inhibition in test [1] is -2.63%; in test [2] it was 8.32%. In addition, the viability increase in test [3] was -0.12%. Moreover, the values for the viability in test [4] and in test [5] were 96.7% and 90.8%, respectively. In test [6], the inhibition is 1.01%. In test [7], the RAM network inhibition is 0.72%.

For the molecule `COc1ccc(C(=O)/C(C)=N/O)cc1OC`, the growth inhibition in test [1] is -15.6%; in test [2], -1.75%. For the same molecule, the viability increase in test [3] was -0.59%. Moreover, the viability in test [4] was 90.5%; in test [5], 88.6%. Also, the inhibition in test [6] is 1.42%. For the same molecule, the RAM network inhibition in test [7] is 2.98%.

Regarding `Cc1ccccc1NC(=O)c1cnn(-c2ccccc2)c1NC(=O)c1ccco1`, the growth inhibition in test [1] was -12.6%; in test [2], -3.13%. The viability increase in test [3] was -0.49%. Also, the viability in test [4] was 103%; in test [5] it was 98.2%. In test [6], the inhibition was 0.855%. Besides, the RAM network inhibition in test [7] is 1.65%.

`CCCCCn1c(NC2CCCCC2)nc2c1c(=O)[nH]c(=O)n2C`: the results for the growth inhibition in test [1] and in test [2] were -15.8% and -18.2%, respectively. Further, the viability increase in test [3] is -3.48%. The viability is 83.3% in test [4] and 86.1% in test [5]. Also, the inhibition in test [6] was 1.53%. For the same molecule, the RAM network inhibition in test [7] is -0.84%.

Consider `CC(=O)c1ccc(OCC(O)CN2CCOCC2)cc1` (centres undefined), for which the results for the growth inhibition in test [1] and in test [2] were -11.4% and 10.1%, respectively. In test [3], the viability increase is 0.28%. Besides, the viability was 103% in test [4] and 90.7% in test [5]. In addition, in test [6], the inhibition was 2.42%. In addition, the RAM network inhibition in test [7] was 0.84%.

For `COc1ccccc1C(=O)n1nc(C)cc1C`, the growth inhibition in test [1] is -3.16%; in test [2], -0.83%. Besides, the viability increase in test [3] was 0.58%. Also, the values for the viability in test [4] and in test [5] were 92% and 95.8%, respectively. Further, in test [6], the inhibition is -0.645%. The RAM network inhibition in test [7] is 3.78%.

Regarding `CCc1nnc(NC(=O)CSc2nccn2-c2cccc(C)c2)s1`, the growth inhibition in test [1] was -8.43%; in test [2], 11.6%. Further, the viability increase in test [3] is 0.02%. Also, the viability in test [4] was 109%; in test [5], 98.1%. Besides, the inhibition in test [6] was 0.64%. For the same molecule, the RAM network inhibition in test [7] was 5.11%.

`O=C(c1cccc(C(=O)N2CCN(c3ccccc3F)CC2)c1)N1CCN(c2ccccc2F)CC1`: the results for the growth inhibition in test [1] and in test [2] were -6.5% and -6.43%, respectively. Also, the viability increase in test [3] was -2.61%. Besides, the viability in test [4] was 56.8%; in test [5] it was 54.9%. Besides, the inhibition in test [6] is 3.28%. For the same molecule, the RAM network inhibition in test [7] was 4.24%.

Regarding `O=S(=O)(NCCSc1nnc(-c2ccco2)n1-c1ccccc1)c1ccccc1`, the growth inhibition is -14.1% in test [1] and -19.2% in test [2]. In test [3], the viability increase was -3.53%. Further, the values for the viability in test [4] and in test [5] were 83.9% and 87.1%, respectively. In addition, in test [6], the inhibition is 1.52%. In test [7], the RAM network inhibition is 6.44%.

On to `CCCc1ccc(Oc2c(-c3ccc(O)c(C)c3O)n[nH]c2C)cc1`, for which the growth inhibition in test [1] is 93.6% (active); in test [2], 87.5% (active). Besides, the viability increase in test [3] is -2.16%. The viability in test [4] is 72.3%; in test [5] it was 74.3%. Besides, the inhibition in test [6] was -2.1%. Also, the RAM network inhibition in test [7] was -1.26%.
